The record followed here is PubChem BioAssay AID720702 (The Scripps Research Institute Molecular Screening Center, 2013).

What is called inhibition is the change of the read-out against control, counted positive when it falls.

Several values for one entry are separate records, joined by “and”; a condition that tells them apart may be missing. Equal entries are not always repeated. Screen size: about 370,000 compounds; about 1,200 (0.32%) were called active.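 How the source made its calls: active means inhibition above the mean of all tested compounds plus 3 SD, set per campaign (cut at about 25% in these data); inactive means the rest.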 For the sample, actives were picked, then their nearest neighbours and some compounds at random.

The target of this assay is Tyrosyl-DNA phosphodiesterase 2 (Homo sapiens) (UniProt O95551). Put plainly: human TDP2 enzyme inhibitors, primary screen, biochemical, epi absorbance, recombinant enzyme (AID 720702).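 Further: 0% = DMSO with enzyme and 100% = buffer with substrate but no TDP2.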 To be noted: recombinant TDP2, T5PNP hydrolysis, p-nitrophenol absorbance 415 nm; at 12.8 µM; active compounds read high. The method in brief: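 Material: recombinant human TDP2; quantity: TDP2 enzyme at 120 nM final; medium: Tris-HCl pH 7.5 with MgCl2; compound: single concentration, 12.8 µM nominal, with 1% DMSO; incubation: 2 h enzyme incubation at 37 °C; signal: epi absorbance; measure: percent inhibition; benchmarks: high control without enzyme, low control DMSO plus TDP2; repeats: singlicate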
Chain of Tyrosyl-DNA phosphodiesterase 2 (Homo sapiens) (O95551 whole entry, looked up): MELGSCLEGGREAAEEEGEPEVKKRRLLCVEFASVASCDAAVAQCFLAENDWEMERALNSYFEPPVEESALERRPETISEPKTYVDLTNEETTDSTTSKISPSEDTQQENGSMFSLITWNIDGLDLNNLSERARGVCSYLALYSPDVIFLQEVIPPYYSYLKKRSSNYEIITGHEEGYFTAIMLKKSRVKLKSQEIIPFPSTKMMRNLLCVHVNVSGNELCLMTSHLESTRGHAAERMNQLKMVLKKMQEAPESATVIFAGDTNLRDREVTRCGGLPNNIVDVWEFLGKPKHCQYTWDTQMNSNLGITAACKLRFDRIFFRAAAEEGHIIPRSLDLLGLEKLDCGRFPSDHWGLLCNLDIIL
Turning to `Cc1ccc(C2=CCN(C)C(=O)N2c2ccc(Cl)cc2)cc1`, the inhibition is 8.05% (inactive). Then `COCCCNC(=O)c1ccc(CNS(=O)(=O)c2ccc(NC(C)=O)cc2)cc1`, with -0.2% (inactive); and `COc1ccccc1CN1CCN(Cc2cc(OC)c(OC)cc2OC)CC1`, with 19% (inactive); and `Cc1nc([N+](=O)[O-])cn1CC(=O)Nc1ccc(Cl)cc1`, with 7.84% (inactive).

On to `CCN(CC)CCCC(C)n1c2nc(=O)[nH]c(=O)c-2nc2cc(Cl)ccc21` (configuration not stated), for which the inhibition is 24.6% (active). In the case of `O=C(Nc1nccs1)C1CCN(S(=O)(=O)c2ccc(Cl)c(C(F)(F)F)c2)CC1`, the inhibition was 1.48% (inactive).

As for `O=C(CSc1ccc(-c2ccccn2)nn1)Nc1ccccc1`, the inhibition was -4.03% (inactive). As to `CCOc1ccc(Oc2c(Cl)cnn(-c3ccc(C)cc3)c2=O)cc1`, the inhibition is -6.6% (inactive). The value for `C=CCN(C(=O)[C@@H](CCCC)[C@@H](O)c1ccc(Cl)cc1)c1ccccc1` was -12.4% (inactive); that for `CCN(CC)C(=O)[C@H]1C[C@H](CC(=O)NCC23CC4CC(CC(C4)C2)C3)C(=O)N2CCc3c([nH]c4cc(CCC(=O)N(C)C)ccc34)[C@]12C` was -4.89% (inactive).

Consider `COc1cccc(NC(=O)C2C(c3ccccc3)C2(Cl)Cl)c1` (configuration not stated), for which the inhibition was 0.37% (inactive). `O=C(Cc1ccc(NC(=O)C2CCCN(C(=O)CCc3ccccc3)C2)cc1)Nc1ccc(C(=O)N2CCOCC2)cc1` (configuration not stated): the inhibition was -19.6% (inactive). Then `COc1ccc(CSc2nnc(SCC(=O)Nc3ccccc3C(F)(F)F)s2)cc1`, with -0.45% (inactive); and `COc1ccccc1CCn1cnc(-c2ccccc2)c1C(C)C`, with -1.89% (inactive).

On to `Cc1nn2cc(-c3ccc(Cl)cc3)cnc2c1Br`, for which the inhibition is 4.6% (inactive). Then `CC1Cc2nc(SCC(=O)Nc3ccccc3F)n(C)c(=O)c2S1` (configuration not stated), with 9.78% (inactive); and `CCOC(=O)N1CCC(C(N)=O)CC1`, with 4.66% (inactive). The value for `CCOC(=O)c1ccc(NC(=O)c2c(N)n(C)c(=O)[nH]c2=O)cc1` was 3.07% (inactive); that for `CCOc1c(Br)cc(/C=C2\C(=O)N(CCC#N)N=C2C)cc1OC` was 59.9% (active); that for `CCCCc1c(O)nc2n(c1=O)CCS2` was 7.5% (inactive). Then `O=C(OCc1ccccc1)N1CCC2CC1c1ccc(-c3ccc4c(c3)OCO4)cc12` (configuration not stated), with -3.35% (inactive).

`CCOC(=O)c1ccc(NC2Nc3cc(C)nn3S2)cc1` (configuration not stated): the inhibition is 26.6% (active). Regarding `O=[N+]([O-])c1ccc(NS(=O)(=O)c2ccccc2)c(Cl)c1`, the inhibition is -17.4% (inactive). Then `COC(=O)[C@H](C(C)C)N(CCCc1cn(Cc2ccccc2)nn1)S(=O)(=O)c1ccc(F)cc1Br`, with -3.1% (inactive); and `COc1cc(NC(=O)COC(=O)c2ccc([N+](=O)[O-])s2)cc(OC)c1OC`, with 31.6% (active); and `COc1ccc(C(=O)NCc2ccc(Cl)cc2)cc1S(=O)(=O)N1CCCC1`, with -0.23% (inactive). The value for `CCc1ccc(-c2nn(-c3ccccc3)cc2CSC(=N)N)cc1` was -12% (inactive); that for `COc1ccc(S(=O)(=O)/N=C2\C=C(NS(=O)(=O)c3ccccc3)C(=O)c3ccccc32)cc1` was 36.1% (active); that for `O=c1[nH][nH]c(C(F)(F)F)c1C=NCc1ccccc1Cl` was 4.32% (inactive). Then `Cc1ccc(CCNC(=O)C2CCN(S(=O)(=O)N3CCCC3)CC2)cc1`, with 3.54% (inactive); and `CCOC(=O)C1=C(C(=O)OCC)C2N(Cc3ccc(C#N)cc3)c3ccccc3[C@@]23C[C@@H](C(=O)OC)N(S(=O)(=O)c2ccc(F)cc2)C3=N1` (some centres not stated), with 3.59% (inactive); and `CCOC(=O)[C@]12CCCCC/C=C\1N(Cc1ccc(OC)cc1)C(=O)[C@H]2CC(=O)NCCCN1CCCC1=O`, with -4.43% (inactive). With `CC(C)(C)NC(=O)C(c1cccnc1)N(C(=O)c1cnco1)c1ccc(C(C)(C)C)cc1` (configuration not stated), the inhibition is 6.07% (inactive). `COCCN1C=C2C(=O)C(C)(OC(=O)C3CCCC3)C(=O)C=C2C=C1c1ccsc1` (configuration not stated): the inhibition was 31.4% (active). Turning to `COC(=O)[C@]12C[C@H](CC(=O)N3CCOCC3)C(=O)N(Cc3ccc(Cl)cc3Cl)C1=C[C@H](C(C)C)O[C@@H]2C1CC1`, the inhibition was -1.98% (inactive). As to `COC(=O)C1CN(CCc2ccccc2)CCS(=O)(=O)N1Cc1cccc(Cl)c1` (configuration not stated), the inhibition is 6.91% (inactive).

Consider `COc1ccc(-n2c(SCC(=O)Nc3ccc4c(c3)OCCO4)nnc2-c2ccc(Cl)cc2)cc1`, for which the inhibition is -7.72% (inactive). Then `Nc1ccc2nn(-c3ccc(Cl)cc3)nc2c1`, with 30.9% (active); and `O=C(C1CCCN1S(=O)(=O)c1ccccc1)N1CCc2ccccc2C1` (configuration not stated), with -6.17% (inactive). For `Cc1ccc(-n2c(COc3ccccc3)nnc2SCC(=O)Nc2ccc3c(c2)OCCO3)cc1`, the inhibition is -5.97% (inactive).

On to `O=C(NC1=CC(=O)c2ccccc2C1=O)c1ccccc1`, for which the inhibition is 44.5% (active). Then `COC(=O)[C@]12C[C@H](CC(=O)NCCCN3CCCC3=O)C(=O)N(CCc3ccc(OC)c(OC)c3)C1=C[C@H](COCc1ccccc1)O[C@@H]2C`, with 5.78% (inactive); and `Cc1cc(OCC(=O)Nc2nccs2)c2c(C)c(C)c(=O)oc2c1`, with 0.03% (inactive). The value for `O=Cc1cn(-c2ccccc2)nc1-c1ccccn1` was 31.4% (active); that for `C=C(C)C#CC(Cc1ccccc1)N(CC1CC1)/C(N)=N/C(=O)OCc1ccccc1` (configuration not stated) was 4.08% (inactive); that for `COCCNc1nnc(SCC(=O)NNC(=O)c2ccco2)s1` was 5.04% (inactive).

Consider `CCCCNC(=O)C[C@H]1C[C@@]2(C(=O)OC)C(=C[C@H](COCc3ccccc3)O[C@@H]2C)N(Cc2ccc(Cl)cc2Cl)C1=O`, for which the inhibition was -0.01% (inactive). For the compound `O=C(Cn1ncc2c3ccccc3n(Cc3ccccc3)c2c1=O)NCCCN1CCOCC1`, the inhibition was 12.7% (inactive).

Consider `COP(=O)(O)CNC(=O)OCc1ccccc1`, for which the inhibition was -6.21% (inactive). Turning to `CCOC(=O)N1CCC(c2cc(=O)n(-c3ccccc3)[nH]2)CC1`, the inhibition is 79.4% (active). `COc1ccc(C(=O)C(C)OC(=O)c2cccc(S(=O)(=O)Nc3c(C)n(C)n(-c4ccccc4)c3=O)c2)cc1` (configuration not stated): the inhibition was -13.4% (inactive). With `Cc1cc(S(=O)(=O)NC2CCCCC2)ccc1OCC(=O)NCc1cccnc1`, the inhibition is -6.47% (inactive). Then `CCCCNC(=O)CCn1nc(-c2ccc(Cl)cc2)ccc1=O`, with 29.2% (active). The value for `C=C(C)CNC(=O)c1ccc(OC2CCN(C(=O)COC)CC2)cc1` was -0.83% (inactive). Then `COc1cccc(CNC(=O)C2CCCN(c3nc4ccccc4o3)C2)c1OC` (configuration not stated), with -1.52% (inactive); and `CCCS(=O)(=O)NC(=O)C1(C)CCN(C(=O)c2sccc2C)C1` (configuration not stated), with -5.34% (inactive).

`COc1ccc2c(c1)C(C)=CC(C)(C)N2C(=O)CNCc1ccc2c(c1)OCO2`: the inhibition was 4.77% (inactive).

Consider `CC1=NN(C(=O)Cc2ccc(C)cc2)C(O)(c2cccnc2)C1` (configuration not stated), for which the inhibition is -0.61% (inactive). The value for `CCN(CC)CCN1C(=O)C2C(C(=O)Nc3ccc(Br)cc3)C3C=CC2(O3)C1C(=O)NC1CCCCC1` (configuration not stated) was 27.5% (active); that for `Cc1ccccc1NC(=O)C(C)OC(=O)CCC(=O)N(CC(C)C)c1c(N)n(CC(C)C)c(=O)[nH]c1=O` (configuration not stated) was -3.56% (inactive); that for `CCc1cc(=O)oc2cc(OCC(=O)N3CCCc4ccccc43)ccc12` was 6.19% (inactive). `Nc1c(NCCc2ccccc2)c2ccccc2oc1=O`: the inhibition is -16.4% (inactive). The value for `C=CCN=C1NC(c2ccccc2)C(C(=O)OC)=C(C)N1Cc1ccc(C(F)(F)F)cc1` (configuration not stated) was -7.84% (inactive). On to `Clc1ccc(C2=CSC3=Nc4cccc5cccc(c45)N23)cc1`, for which the inhibition was 65.8% (active). The value for `COc1cc(/C=C/C(=O)n2cnc3ccccc32)cc(OC)c1OC` was -7.12% (inactive). The value for `COc1cc(NC(=S)NNC(=O)CC(C)C)c(OC)cc1Cl` was 8.52% (inactive); that for `COC(CNC(=O)[C@H](Cc1ccccc1)NC1(C(=O)NC2CCCCC2)CCCCC1)OC` was -1.87% (inactive). For the compound `Oc1ccc(N=Cc2c(O)ccc3ccccc23)cc1`, the inhibition is 29.3% (active). Regarding `CSc1ccccc1OCc1cc(C(=O)N(C)CCc2c(C)n[nH]c2C)no1`, the inhibition was 6.82% (inactive). Then `COc1ccccc1C1CC(=O)n2c(nc(-c3ccccc3)c2-c2ccccc2)S1` (configuration not stated), with -1.89% (inactive); and `O=C(CN1CCN(c2cccc(Cl)c2)CC1)Nc1ccc(S(=O)(=O)N2CCOCC2)cc1`, with -4.18% (inactive). Then `C=CCn1c(=S)sc2c(=O)[nH]c(C)nc21`, with 0.69% (inactive). Take `COc1ccc(/C=C2/C(=O)N(c3ccccc3)N=C2C)c(OC)c1`: the inhibition was 3.07% (inactive). The value for `NC1=CC(=O)C(=O)c2cccnc21` was 70.4% (active); that for `Cc1cc(C)c(S(=O)(=O)c2ccc(F)cc2C)c(=O)[nH]1` was 8.26% (inactive). Then `O=C(Cn1cnc2ccccc2c1=O)NNC(=O)c1ccccc1F`, with 4.65% (inactive). Then `CCN(CC)CCCNC(=O)CCn1nc(-c2ccc(Cl)cc2)ccc1=O`, with -8.35% (inactive); and `CCN1C(=O)c2cccc3c(N)ccc1c23`, with 30.9% (active); and `CC1=C2C(=O)OC(c3ccoc3)C2(C)CCC1` (configuration not stated), with -14.5% (inactive). For `COC(=O)[C@@]12CCCCC3=C1N(CCC3)C(=O)[C@H]2CC(=O)NCc1cccc2ccccc12`, the inhibition was 15.1% (inactive).

As to `C=CCn1c(P(C)(=O)O)nc2ccccc21`, the inhibition was 2.29% (inactive) and 0.31% (inactive). Turning to `C=CCN1CN(S(=O)(=O)c2ccc(OC)cc2)c2nc3ccccc3nc21`, the inhibition is -10.2% (inactive). In the case of `CC(C)C(C#CC1CC1)N(Cc1ccc2c(c1)OCO2)C(N)=NC(=O)/C=C/c1cccc(C(F)(F)F)c1` (configuration not stated), the inhibition was 4.77% (inactive). The value for `NS(=O)(=O)c1cc(C(=O)OCC(=O)NNC(=O)c2ccccc2)ccc1Cl` was -0.47% (inactive); that for `CC1=NN(c2ccc(Cl)c(C(=O)O)c2)C(=O)/C1=C/c1ccc(-c2ccccc2[N+](=O)[O-])o1` was 36.1% (active). As to `COC(=O)[C@]12C[C@H](CC(=O)N3CCOCC3)C(=O)N(Cc3ccc(Cl)cc3Cl)C1=C[C@H](COCc1ccccc1)O[C@@H]2C`, the inhibition is 12.9% (inactive). Then `Cc1ccc(-n2c(SCC(=O)Nc3ccc(S(=O)(=O)Nc4nccs4)cc3)nnc2-c2ccncc2)cc1`, with -0.21% (inactive).
